Test results reported in ChEMBL document CHEMBL1287652, “QSAR modeling, synthesis and bioassay of diverse leukemia RPMI-8226 cell line active agents” (2010).

What was measured:
Format in all cases: functional
[1] = system: U-251; assay: Antitumor activity against human U251 cells after 48 hrs by sulforhodamine B assay; details: U-251, 48 h
Procedure, shortened: (§1)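 Cells grown in RPMI-1640 with 5% FBS and 2 mM glutamine, plated and preincubated 24 h; time-zero plates TCA-fixed. Five-level serial dilutions added, 48 h at 37 °C. TCA fixation, SRB staining, absorbance 515 nm. GI50 derived from [(Ti−Tz)/(C−Tz)]×100 = 50; TGI is concentration giving 100% growth inhibition.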

[2] = system: MDA-MB-231; assay: Antitumor activity against human MDA-MB-231 cells after 48 hrs by sulforhodamine B assay; details: MDA-MB-231, 48 h
Procedure, shortened: (§2)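 Cells were grown in RPMI-1640 with 5% FBS and 2 mM L-glutamine, plated at 5000–40,000 cells/well, and preincubated for 24 h. A time-zero plate was TCA-fixed. Compounds were added from DMSO stock at five concentrations for 48 h at 37 °C. Cells were fixed with TCA (adherent 10%, suspension 16%) and stained with SRB, and A515 was read. GI50 and TGI were calculated from Tz, control and test absorbances.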

[3] = system: SK-MEL-5; assay: Antitumor activity against human SK-MEL-5 cells after 48 hrs by sulforhodamine B assay; details: SK-MEL-5, 48 h
Procedure, shortened: (§3)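 Cells were cultured in RPMI-1640 (5% FBS, 2 mM L-glutamine), pre-incubated for 24 h with time-zero plates TCA-fixed, then exposed for 48 h to five serial dilutions. The SRB read-out at 515 nm used time-zero, control and test absorbances. GI50 solves [(Ti−Tz)/(C−Tz)]×100 = 50 (net protein increase). TGI is the concentration giving 100% growth inhibition.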

[4] = Antitumor activity against human […] cells after 48 hrs by sulforhodamine B assay; details: RPMI-8226, 48 h; procedure, shortened: as §3
[5] = system: OVCAR-5; assay: Antitumor activity against human OVCAR5 cells after 48 hrs by sulforhodamine B assay; details: OVCAR-5, 48 h; procedure, shortened: as §3
[6] = system: COLO 205; assay: Antitumor activity against human COLO205 cells after 48 hrs by sulforhodamine B assay; details: COLO 205, 48 h; procedure, shortened: as §2
[7] = system: BT-549; assay: Antitumor activity against human BT549 cells after 48 hrs by sulforhodamine B assay; details: BT-549, 48 h; procedure, shortened: as §2
[8] = system: NCI-H460; assay: Antitumor activity against human NCI-H460 cells after 48 hrs by sulforhodamine B assay; details: NCI-H460, 48 h; procedure, shortened: as §3
[9] = system: HL-60(TB); assay: Antitumor activity against human HL-60(TB) cells after 48 hrs by sulforhodamine B assay; details: HL-60, 48 h
Procedure, shortened: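 NCI panel screen. Cells were grown in RPMI-1640 with 5% FBS and 2 mM L-glutamine, seeded at 5000–40,000 cells/well depending on doubling time, and preincubated 24 h at 37 °C in 5% CO2. Compound was diluted from a DMSO concentrate to five levels and given for 48 h. Settled cells were fixed with TCA (final 16%), stained with 0.4% SRB, and read at 515 nm. GI50 was taken from [(Ti−Tz)/(C−Tz)]×100 = 50.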

[10] = system: NCI-H522; assay: Antitumor activity against human NCI-H522 cells after 48 hrs by sulforhodamine B assay; details: NCI-H522, 48 h; procedure, shortened: as §3
[11] = system: HCT-15; assay: Antitumor activity against human HCT15 cells after 48 hrs by sulforhodamine B assay; details: HCT-15, 48 h; procedure, shortened: as §2
[12] = system: CAKI-1; assay: Antitumor activity against human Caki1 cells after 48 hrs by sulforhodamine B assay; details: CAKI-1, 48 h; procedure, shortened: as §2
[13] = system: SW-620; assay: Antitumor activity against human SW620 cells after 48 hrs by sulforhodamine B assay; details: SW-620, 48 h; procedure, shortened: as §1
[14] = system: NCI/ADR-RES; assay: Antitumor activity against human NCI/ADR-RES cells after 48 hrs by sulforhodamine B assay; procedure, shortened: as §3
[15] = system: UACC-62; assay: Antitumor activity against human UACC62 cells after 48 hrs by sulforhodamine B assay; details: UACC-62, 48 h; procedure, shortened: as §1
[16] = system: A498; assay: Antitumor activity against human A498 cells after 48 hrs by sulforhodamine B assay; details: A498, 48 h; procedure, shortened: as §2
[17] = system: SF-295; assay: Antitumor activity against human SF295 cells after 48 hrs by sulforhodamine B assay; details: SF-295, 48 h; procedure, shortened: as §3
[18] = system: MDA-MB-435; assay: Antitumor activity against human MDA-MB-435 cells after 48 hrs by sulforhodamine B assay; details: MDA-MB-435, 48 h; procedure, shortened: as §2
[19] = system: OVCAR-4; assay: Antitumor activity against human OVCAR4 cells after 48 hrs by sulforhodamine B assay; details: OVCAR-4, 48 h; procedure, shortened: as §3
[20] = system: UO-31; assay: Antitumor activity against human UO31 cells after 48 hrs by sulforhodamine B assay; details: UO-31, 48 h; procedure, shortened: as §1
[21] = system: UACC-257; assay: Antitumor activity against human UACC257 cells after 48 hrs by sulforhodamine B assay; details: UACC-257, 48 h; procedure, shortened: as §1
[22] = system: NCI-H23; assay: Antitumor activity against human NCI-H23 cells after 48 hrs by sulforhodamine B assay; details: NCI-H23, 48 h; procedure, shortened: as §3
[23] = system: HT-29; assay: Antitumor activity against human HT-29 cells after 48 hrs by sulforhodamine B assay; details: HT-29, 48 h; procedure, shortened: as §2
[24] = system: EKVX; assay: Antitumor activity against human EKVX cells after 48 hrs by sulforhodamine B assay; procedure, shortened: as §2
[25] = system: SF-268; assay: Antitumor activity against human SF268 cells after 48 hrs by sulforhodamine B assay; details: SF-268, 48 h; procedure, shortened: as §3
[26] = system: SN12C; assay: Antitumor activity against human SN12C cells after 48 hrs by sulforhodamine B assay; procedure, shortened: as §3

`COc1ccc(NC(=O)Nc2ccccc2OCCCOc2ccccc2NC(=O)Nc2ccc(OC)cc2)cc1` showed a GI50 [1] of 3.7 µM, a TGI [1] of 28.8 µM and a GI50 [2] of 8.8 µM. It also gave a TGI [2] of over 100 µM, a GI50 [3] of over 100 µM and a TGI [3] of over 100 µM. The GI50 [4] was 58.3 µM, the TGI [4] was over 100 µM and the GI50 [5] was over 100 µM. For the same compound, the TGI [5] was over 100 µM, the GI50 [6] was 14.3 µM and the TGI [6] was over 100 µM. The GI50 [7] was 1.5 µM, the TGI [7] was 29.2 µM and the GI50 [8] was over 100 µM. For the same compound, the TGI [8] was over 100 µM, the GI50 [9] was 26.7 µM and the TGI [9] was 68 µM. For the same compound, the GI50 [10] was over 100 µM, the TGI [10] was over 100 µM and the GI50 [11] was over 100 µM. For the same compound, the TGI [11] was over 100 µM, the GI50 [12] was over 100 µM and the TGI [12] was over 100 µM. It also gave a GI50 [13] of over 100 µM, a TGI [13] of over 100 µM and a GI50 [14] of over 100 µM. The TGI [14] was over 100 µM, the GI50 [15] was over 100 µM and the TGI [15] was over 100 µM. It also gave a GI50 [16] of 16 µM, a TGI [16] of 72.9 µM and a GI50 [17] of 29.9 µM. It also gave a TGI [17] of over 100 µM, a GI50 [18] of over 100 µM and a TGI [18] of over 100 µM. For the same compound, the GI50 [19] was over 100 µM, the TGI [19] was over 100 µM and the GI50 [20] was over 100 µM. The TGI [20] was over 100 µM, the GI50 [21] was over 100 µM and the TGI [21] was over 100 µM. For the same compound, the GI50 [22] was 12.4 µM, the TGI [22] was over 100 µM and the GI50 [23] was over 100 µM. The TGI [23] was over 100 µM, the GI50 [24] was 10.5 µM and the TGI [24] was over 100 µM. It also gave a GI50 [25] of 7.3 µM, a TGI [25] of over 100 µM and a GI50 [26] of over 100 µM. The TGI [26] was over 100 µM.
